Active and inactive are the calls of the source. The calls are words filed in the database; no cut-off is given here.
Experiments:
[1] = biological target: T1, 3-ketoacyl-CoA synthase 20 (Arabidopsis thaliana) (UniProt Q9FG87); assay: Inhibition of Arbidopsis thaliana C-terminal His-tagged At5g43760 expressed in Saccharomyces cerevisiae INVSc1 at 100 uM after 18 to 20 hr by GC/MS analysis
T1 sequence (whole entry): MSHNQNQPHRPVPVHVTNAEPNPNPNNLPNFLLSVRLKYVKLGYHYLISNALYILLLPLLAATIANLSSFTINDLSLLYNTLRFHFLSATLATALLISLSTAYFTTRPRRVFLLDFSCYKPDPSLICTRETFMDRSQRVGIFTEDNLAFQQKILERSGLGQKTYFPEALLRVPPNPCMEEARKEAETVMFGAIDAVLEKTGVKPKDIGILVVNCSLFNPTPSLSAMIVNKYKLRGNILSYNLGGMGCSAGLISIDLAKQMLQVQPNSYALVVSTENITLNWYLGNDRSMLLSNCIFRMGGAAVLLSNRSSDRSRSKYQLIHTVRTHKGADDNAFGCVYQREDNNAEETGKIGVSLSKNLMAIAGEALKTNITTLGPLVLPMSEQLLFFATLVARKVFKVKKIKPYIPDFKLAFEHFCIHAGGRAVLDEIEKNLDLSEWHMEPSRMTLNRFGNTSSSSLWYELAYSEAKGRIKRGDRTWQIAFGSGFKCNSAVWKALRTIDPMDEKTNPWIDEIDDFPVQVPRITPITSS
How it was run: (§1)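 pYES2 galactose-inducible constructs in INVSc1, grown at 28°C in uracil-dropout minimal medium with 2% glucose. Log-phase cells were induced in 1% raffinose/2% galactose with herbicide at final 100 μM, in 50-ml culture for 18–20 h, then freeze-dried. FAMEs were made in 1 M methanolic HCl/5% dimethoxypropane at 80°C for 1 h under N2 and run on GC/MS. VLCFA profile was compared with herbicide-free elongase-expressing cells.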

[2] = test system: Saccharomyces cerevisiae; assay: Growth inhibition of Saccharomyces cerevisiae INVSc1 at 100 uM after 18 to 20 hr; type: organism-based; settings: in vivo
How it was run: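 Yeast strains expressing the active elongases were induced in raffinose/galactose medium with herbicide at 100 μM for the 18–20 h incubation. Growth was followed by optical density and compared with cultures lacking inhibitor.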

[3] = biological target: T2, 3-ketoacyl-CoA synthase 17 (Arabidopsis thaliana) (UniProt O65677); assay: Inhibition of Arbidopsis thaliana C-terminal His-tagged KCS2 expressed in Saccharomyces cerevisiae INVSc1 at 100 uM after 18 to 20 hr by GC/MS analysis; how it was run: as §1
T2 sequence (whole entry): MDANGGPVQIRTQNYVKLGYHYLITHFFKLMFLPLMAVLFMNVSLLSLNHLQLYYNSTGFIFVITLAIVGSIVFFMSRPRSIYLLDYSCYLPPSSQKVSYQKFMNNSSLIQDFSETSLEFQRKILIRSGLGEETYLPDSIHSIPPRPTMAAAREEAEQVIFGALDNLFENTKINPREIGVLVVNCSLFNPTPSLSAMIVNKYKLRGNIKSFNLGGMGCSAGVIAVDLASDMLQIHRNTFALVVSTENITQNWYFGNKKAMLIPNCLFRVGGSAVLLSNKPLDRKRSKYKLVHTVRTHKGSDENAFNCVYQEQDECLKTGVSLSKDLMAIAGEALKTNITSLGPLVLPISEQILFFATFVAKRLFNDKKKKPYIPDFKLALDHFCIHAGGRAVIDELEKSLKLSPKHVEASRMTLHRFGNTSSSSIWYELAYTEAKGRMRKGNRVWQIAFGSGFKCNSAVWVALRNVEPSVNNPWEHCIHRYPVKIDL

[4] = biological target: T3, 3-ketoacyl-CoA synthase 18 (Arabidopsis thaliana) (UniProt Q38860); assay: Inhibition of Arbidopsis thaliana C-terminal His-tagged FAE1 expressed in Saccharomyces cerevisiae INVSc1 at 100 uM after 18 to 20 hr by GC/MS analysis; how it was run: as §1
T3 sequence (whole entry): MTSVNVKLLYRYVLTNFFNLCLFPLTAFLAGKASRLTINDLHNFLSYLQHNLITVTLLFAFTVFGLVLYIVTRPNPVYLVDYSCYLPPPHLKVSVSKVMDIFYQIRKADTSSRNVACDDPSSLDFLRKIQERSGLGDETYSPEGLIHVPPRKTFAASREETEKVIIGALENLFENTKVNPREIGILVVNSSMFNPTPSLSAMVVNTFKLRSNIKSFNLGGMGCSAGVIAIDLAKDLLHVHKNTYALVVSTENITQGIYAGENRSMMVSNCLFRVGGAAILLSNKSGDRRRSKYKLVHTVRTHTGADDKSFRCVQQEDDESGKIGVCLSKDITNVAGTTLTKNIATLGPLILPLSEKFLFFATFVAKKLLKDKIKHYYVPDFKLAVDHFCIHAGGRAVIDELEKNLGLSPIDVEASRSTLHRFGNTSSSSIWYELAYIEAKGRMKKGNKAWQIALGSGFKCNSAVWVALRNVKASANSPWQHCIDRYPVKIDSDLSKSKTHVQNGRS

[5] = biological target: T4, 3-ketoacyl-CoA synthase 1 (Arabidopsis thaliana) (UniProt Q9MAM3); assay: Inhibition of Arbidopsis thaliana C-terminal His-tagged KCS1 expressed in Saccharomyces cerevisiae INVSc1 at 100 uM after 18 to 20 hr by GC/MS analysis; how it was run: as §1
T4 sequence (whole entry): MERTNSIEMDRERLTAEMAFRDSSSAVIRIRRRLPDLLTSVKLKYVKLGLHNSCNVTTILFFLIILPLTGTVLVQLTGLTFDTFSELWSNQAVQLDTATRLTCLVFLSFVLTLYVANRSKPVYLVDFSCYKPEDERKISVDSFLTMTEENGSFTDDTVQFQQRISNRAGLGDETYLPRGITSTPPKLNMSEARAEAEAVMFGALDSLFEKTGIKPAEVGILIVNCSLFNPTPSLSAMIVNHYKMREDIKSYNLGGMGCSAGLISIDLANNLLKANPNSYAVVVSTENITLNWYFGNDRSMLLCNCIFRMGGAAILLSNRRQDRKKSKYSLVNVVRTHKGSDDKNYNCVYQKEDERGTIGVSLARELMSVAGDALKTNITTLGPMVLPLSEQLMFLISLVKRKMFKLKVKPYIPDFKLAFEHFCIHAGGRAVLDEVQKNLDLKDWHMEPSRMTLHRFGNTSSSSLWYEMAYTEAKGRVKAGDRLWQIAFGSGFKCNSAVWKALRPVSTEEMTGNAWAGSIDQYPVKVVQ

[6] = test system: Arabidopsis thaliana; assay: Herbicidal activity against Arabidopsis thaliana assessed as apperance of fiddle head phenotype; type: functional, organism-based
[7] = biological target: T5, 3-ketoacyl-CoA synthase 5 (Arabidopsis thaliana) (UniProt Q9C6L5); assay: Inhibition of Arbidopsis thaliana C-terminal His-tagged CER60 expressed in Saccharomyces cerevisiae INVSc1 at 100 uM after 18 to 20 hr by GC/MS analysis; how it was run: as §1
T5 sequence (whole entry): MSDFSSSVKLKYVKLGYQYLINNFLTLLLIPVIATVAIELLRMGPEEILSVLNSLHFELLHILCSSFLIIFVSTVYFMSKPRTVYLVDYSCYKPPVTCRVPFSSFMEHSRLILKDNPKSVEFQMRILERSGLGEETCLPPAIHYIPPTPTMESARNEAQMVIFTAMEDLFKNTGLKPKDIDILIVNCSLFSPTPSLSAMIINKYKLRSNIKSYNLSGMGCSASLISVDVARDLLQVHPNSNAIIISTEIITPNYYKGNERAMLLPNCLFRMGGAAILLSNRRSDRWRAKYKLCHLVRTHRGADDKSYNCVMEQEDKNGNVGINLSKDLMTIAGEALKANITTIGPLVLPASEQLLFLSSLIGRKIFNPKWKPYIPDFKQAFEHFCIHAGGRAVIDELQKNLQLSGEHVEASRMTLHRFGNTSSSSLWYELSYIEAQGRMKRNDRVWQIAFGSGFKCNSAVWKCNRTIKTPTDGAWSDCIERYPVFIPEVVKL

[8] = biological target: T6, 3-ketoacyl-CoA synthase 2 (Arabidopsis thaliana) (UniProt Q5XEP9); assay: Inhibition of Arbidopsis thaliana C-terminal His-tagged At1g04220 expressed in Saccharomyces cerevisiae INVSc1 at 100 uM after 18 to 20 hr by GC/MS analysis; how it was run: as §1
T6 sequence (whole entry): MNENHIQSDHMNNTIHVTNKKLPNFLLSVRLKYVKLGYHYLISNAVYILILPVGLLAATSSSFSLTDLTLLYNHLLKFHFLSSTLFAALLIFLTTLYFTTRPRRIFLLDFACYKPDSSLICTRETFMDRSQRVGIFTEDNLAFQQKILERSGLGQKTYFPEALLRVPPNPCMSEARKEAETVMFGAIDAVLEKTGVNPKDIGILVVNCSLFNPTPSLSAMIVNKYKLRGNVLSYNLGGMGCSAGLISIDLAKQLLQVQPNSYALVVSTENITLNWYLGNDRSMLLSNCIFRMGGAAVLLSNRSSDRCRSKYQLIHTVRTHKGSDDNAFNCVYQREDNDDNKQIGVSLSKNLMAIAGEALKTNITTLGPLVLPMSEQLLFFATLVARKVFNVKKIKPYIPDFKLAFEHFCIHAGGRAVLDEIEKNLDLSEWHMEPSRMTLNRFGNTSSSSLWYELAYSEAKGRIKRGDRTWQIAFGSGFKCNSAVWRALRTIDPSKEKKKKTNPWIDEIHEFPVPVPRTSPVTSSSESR

Row | Compound | inhibition [1] | Activity [2] | inhibition [3] | inhibition [4] | inhibition [5] | Activity [6] | inhibition [7] | inhibition [8]
1 | CCN(CC)C(=O)C(C)Oc1cccc2ccccc12 (configuration not stated) [NAPROPAMIDE] | inactive | Non-toxic | inactive | inactive | inactive | inactive | inactive | inactive
2 | CCN(CC)C(=O)n1cnc(S(=O)(=O)c2c(C)cc(C)cc2C)n1 [CAFENSTROLE] | Active | Non-toxic | Active | Active | Active | Active | Active | Active
3 | CCN(C(=O)n1nnn(-c2ccccc2Cl)c1=O)C1CCCCC1 [FENTRAZAMIDE] | Active | Non-toxic | Active | inactive | Active | Active | inactive | inactive
4 | CCc1cccc(CC)c1N(COC)C(=O)CCl [ALACHLOR] | Active | Non-toxic | Active | inactive | Active | inactive | Active | inactive
5 | CN(C)C(=O)C(c1ccccc1)c1ccccc1 [DIPHENAMIDE] | inactive | Non-toxic | inactive | inactive | inactive | inactive | inactive | inactive
6 | CCOC1Oc2ccc(OS(C)(=O)=O)cc2C1(C)C (configuration not stated) [ETHOFUMESATE] | inactive | Non-toxic | inactive | inactive | inactive | Active | inactive | inactive
7 | CC(C)N(C(=O)COc1nnc(C(F)(F)F)s1)c1ccc(F)cc1 [FLUFENACET] | Active | Non-toxic | Active | Active | Active | Active | Active | Active
8 | CCS(=O)(=O)Oc1ccc2c(c1)C(C)(C)CO2 [BENFURESATE] | inactive | Non-toxic | inactive | inactive | inactive | Active | inactive | inactive
9 | CC(C)N(C(=O)SCC(Cl)=C(Cl)Cl)C(C)C [TRIALLATE] | inactive | Non-toxic | inactive | inactive | inactive | inactive | Active | inactive

— ChEMBL document CHEMBL3045755, “Specific and differential inhibition of very-long-chain fatty acid elongases from Arabidopsis thaliana by different herbicides” (Proc Natl Acad Sci U S A, 2004)
